Screening data as filed in PubChem.
The list is not random: actives were taken first. Their share in the collection is about 4.2%.
KCC2 mod – KCC2 cotransporter modulators, thallium flux, primary screen, cell-based, HEK293 KCC2, FluoZin-2 fluorescence, MLSMR. B-score of Tl+ flux slope (higher = more flux/activation; lower = inhibition) at 10 µM. AID 1456, 2008. hit rate 2.2% among 190,000. KCC2 cells, thallium flux FluoZin-2 fluorescence;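 active = thallium flux slope and its plate-corrected score both differing from the plate sample mean at a set confidence after two filtering rounds, in either direction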;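 note: slope of fluorescence scaled to starting intensity during 10 to 20 s after thallium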
Mot1-301 SUMO – yeast Mot1-301 growth rescue at high temperature, primary screen, SUMOylation pathway inhibitor project, S. cerevisiae, ATP luminescence, 38.5C. hit rate 1% among 320,000. AID 2716, 2010. growth rescue, % at 18.8 µM. S. cerevisiae Mot1-301 growth rescue; percent above DMSO median, 100 means doubled;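 active = every valid replicate shows activation above 250% relative to neutral control wells; inactive = the rest, any valid replicate at or below 250%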;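 note: OY570 slx delta 5 strain wells were the positive control but not used for scaling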
KCNQ1 act – potentiators or activators of KCNQ1 channel, primary screen, cell-based, thallium flux, high-throughput; CHO-K1 KCNQ1, thallium flux FluxOR fluorescence; active compounds read high; Potassium voltage-gated channel subfamily KQT member 1 (Homo sapiens), P51787; hit rate 0.35% among 310,000; B-score at 10 µM;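 active = fluorescence ratio B-score, a plate-corrected score, at least three library SD, with initial intensity B-score within 5 SD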
Target sequence (P51787 whole entry, looked up): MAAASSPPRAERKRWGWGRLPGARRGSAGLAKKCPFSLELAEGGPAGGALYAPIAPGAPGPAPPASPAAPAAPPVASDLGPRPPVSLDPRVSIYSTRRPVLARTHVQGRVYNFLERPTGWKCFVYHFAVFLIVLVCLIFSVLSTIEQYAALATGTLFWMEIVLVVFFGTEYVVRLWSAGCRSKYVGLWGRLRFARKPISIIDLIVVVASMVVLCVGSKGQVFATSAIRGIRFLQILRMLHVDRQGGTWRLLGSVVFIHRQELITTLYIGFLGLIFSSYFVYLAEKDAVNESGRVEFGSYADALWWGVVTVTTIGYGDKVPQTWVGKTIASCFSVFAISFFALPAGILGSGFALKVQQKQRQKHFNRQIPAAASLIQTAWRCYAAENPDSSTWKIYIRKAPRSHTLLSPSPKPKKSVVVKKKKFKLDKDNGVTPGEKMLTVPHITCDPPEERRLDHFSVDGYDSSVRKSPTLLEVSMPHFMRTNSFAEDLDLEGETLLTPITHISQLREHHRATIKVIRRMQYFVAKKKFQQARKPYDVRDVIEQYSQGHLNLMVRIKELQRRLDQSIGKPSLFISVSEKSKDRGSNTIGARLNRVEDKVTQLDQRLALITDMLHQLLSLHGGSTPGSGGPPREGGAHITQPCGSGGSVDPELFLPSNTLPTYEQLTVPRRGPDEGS
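Assay system: CHO-K1 cells stably expressing KCNQ1; Medium: assay buffer with matched DMSO; Also added: K+/Tl+ depolarizing stimulus; Dosing: single dose; Timing: dye 90 min, compound 20 min, room temperature; Measured by: kinetic FluxOR thallium fluorescence, 10-s 1-Hz baseline, 110-s post-stimulus read; Read-out: peak-minus-minimum fluorescence over initial fluorescence, negative-control normalized, B-scored.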
AI-2 QS modul – Vibrio harveyi AI-2 quorum sensing modulators, primary screen, JMH597 strain, luminescence/OD600 ratio | Vibrio harveyi JMH597 AI-2 luminescence/OD600 ratio, 9 h; active compounds read low; strain lacks LuxN and CqsS sensors; 0 = neutral-control median | AID 2094, 2009 | activity change, % at 7.5 µM | hit rate 0.4% among 300,000; in the data active = activity change below about -75%, passing the limit was not always enough; inconclusive = no clear call, values can overlap the other calls;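 note: luminescence divided by OD600 gain over 9 h not by final OD600 alone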
hERG protect – hERG rescue from dofetilide block, primary screen, cell-based, CHO-hERG, FluxOR thallium flux, dofetilide IC70 | Voltage-gated inwardly rectifying potassium channel KCNH2 (Homo sapiens), Q12809 | dofetilide IC70 present | activation (rescue from dofetilide block), less the hit threshold, % at 10 µM | hit rate 0.51% among 310,000 | AID 1511, 2009;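 active = activation above the mean of controls blocked by dofetilide plus 5 SD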;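 note: thallium influx through hERG after potassium depolarization seen as dye fluorescence rise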
KCNQ1 inh – inhibitors of human KCNQ1 channel, primary screen, cell-based, thallium flux, high-throughput; B-score at 10 µM; Potassium voltage-gated channel subfamily KQT member 1 (Homo sapiens), P51787; CHO-K1 KCNQ1, FluxOR thallium flux fluorescence; active compounds read high; hit rate 1.3% among 310,000;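 active = compounds whose thallium flux B-score, printed positive for inhibition, exceeds three library SD while starting fluorescence stays within three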;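 note: channel opened by potassium depolarization with thallium stimulus after 20 min compound exposure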
JMH597 growth rt – Vibrio harveyi growth inhibition, confirmation, counter-screen for AI-2 quorum sensing project, JMH597 strain, OD600 absorbance | shares compounds with AI-2 QS modul | 9 h; lacks LuxN and CqsS sensors | growth inhibition, % at 7.5 µM | hit rate 1% among 750;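 active = every replicate shows growth inhibition above 50%; inconclusive = at least half, but not all, replicates pass that cutoff; inactive = fewer than half of replicates pass it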
BB721 lum counter – luminescence inhibition in constitutive-on V. harveyi, confirmation, counter-screen for LuxS inhibitor project, strain BB721, luminescence readout; shares compounds with AI-2 QS modul; Vibrio harveyi BB721 luminescence, 9 h; inhibition, % at 7.5 µM; hit rate 95% among 750;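 active = inhibition above about 80% in every replicate, not just on average, limit read from the data; inconclusive = at least half of replicates past the limit, but not all; inactive = fewer than half of replicates past the limit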
BB721 growth rt – growth inhibition of V. harveyi BB721, confirmation, cytotoxicity control for AI-2 quorum sensing inhibitors, strain BB721, absorbance OD600; shares compounds with AI-2 QS modul; Vibrio harveyi BB721 growth, 9 h; growth inhibition, % at 7.5 µM; hit rate 3% among 750;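 active = every replicate shows growth inhibition above 50%; inconclusive = at least half but not all replicates above 50% inhibition; inactive = under half of replicates above 50% inhibition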
JMH597 AI-2 mod – Vibrio harveyi AI-2 signaling luminescence modulation – JMH597 strain, confirmation | inhibition, % at 7.5 µM | Vibrio harveyi JMH597 AI-2 quorum sensing luminescence, 9 h; luxN and CqsS knockout, AI-2 only | hit rate 97% among 750 | shares compounds with AI-2 QS modul;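 active = every replicate shows more than 75% inhibition of signal versus neutral control wells; inconclusive = half to three quarters of replicates exceed 75% inhibition; inactive = fewer than half of replicates exceed 75% inhibition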
Starred values were filed as active, the others as inactive; i = inactive; u = inconclusive; x = not tested or not shown.

SMILES	KCC2 mod	Mot1-301 SUMO	KCNQ1 act	AI-2 QS modul	hERG protect	KCNQ1 inh	JMH597 growth rt	BB721 lum counter	BB721 growth rt	JMH597 AI-2 mod
CC(=O)c1ccc(NC(=O)CCc2ccc(C)o2)cc1	x	0.6	i	-88.1*	-5.0	i	-2.5	94.7*	-15.8	96.4*
COc1ccc(C(=O)Cn2nnc(-c3ccccc3F)n2)cc1	x	349.2	i	-86.0*	-5.9	i	25.1	94.9*	-2.9	96.9*
COc1ccc(CN=CC2=C(O)CC(C)(C)CC2=O)cc1	0.00478	103.1	i	-80.0*	-8.8	i	22.8	87.6*	13.0	92.3*
CCOc1ccc(NC(=O)CSc2ccc(-c3cccnc3)nn2)cc1	x	9.1	i	24.6	-0.4	i	x	x	x	x
Nn1c(SCc2ccc([N+](=O)[O-])cc2)nc2ccccc2c1=O	x	26.1	i	-96.8*	0.2	i	-7.9	96.7*	-0.7	97.5*
Cc1nn2cc(-c3ccc(Cl)cc3)cnc2c1Cl	1.21	6.0	i	4.2	-6.0	i	x	x	x	x
O=C(NCc1ccc2c(c1)CCO2)Nc1ccccc1	0.114	260.8	i	-82.6*	-6.8	i	-6.9	95.6*	-0.2	96.3*
O=C(Cn1cnc2c(nc3n2CCCCC3)c1=O)Nc1cccc(C(F)(F)F)c1	x	-7.8	i	-86.4*	-9.1	i	-9.0	94.7*	5.1	95.8*
CCn1nnnc1SCC(=O)N1CCCCC1	x	144.2	i	39.4	-5.7	i	x	x	x	x
O=C(CN1C(=O)NC2(CCc3ccccc32)C1=O)Nc1cccc(F)c1 (stereo not given)	x	-14.4	i	-84.4*	-15.3	i	-2.5	91.7*	15.6	94.6*
Clc1ccc(-c2noc(COc3ccccc3)n2)cc1	2.09	51.3	i	u	-8.8	i	1.2	86.1*	15.2	93.7*
CC1(CCC(=O)N2CCCC(Nc3ccc(F)cc3)C2)CC1 (stereo not given)	x	-14.1	i	21.1	-10.7	i	x	x	x	x
CCOC(=O)C1CCCN(S(=O)(=O)c2cccs2)C1 (stereo not given)	-0.774	414.0	i	u	-1.8	i	16.8	98.6*	-17.6	99.8*
S=C(NCc1ccccc1)N1CCN(C(=S)NCc2ccccc2)CC1	x	-2.3	x	x	x	x	x	x	x	x
Cc1ccc(CCC(=O)Nc2ccccc2F)s1	0.0457	5.5	i	-88.7*	-1.8	i	17.5	94.3*	2.5	95.8*
COc1ccc(S(=O)(=O)N2CCN(CC(=O)Nc3sccc3C(N)=O)CC2)cc1OC	x	-4.4	x	x	x	x	x	x	x	x
CCC1CN(C(=O)N2CCC(C(=O)Nc3ccccc3F)CC2)c2ccccc2O1 (stereo not given)	x	10.1	i	5.0	-21.1	i	x	x	x	x
O=C(Cc1ccsc1)Nc1ccc(S(=O)(=O)C(F)F)cc1	0.807	4.0	i	-86.9*	-11.1	i	19.0	97.1*	-16.8	99.8*
O=C(Nc1cccc(Cl)c1)OCc1cn(-c2ccccc2)nn1	0.435	1.4	i	3.0	-4.3	i	x	x	x	x
CCc1cccc(NC(=O)CCS(=O)(=O)c2ccc(Br)cc2)c1	x	371.3	i	0.4	-4.8	i	x	x	x	x
O=C(CN1C(=O)NC2(CCCc3ccccc32)C1=O)N1CCCCC1 (stereo not given)	x	7.9	i	18.0	-14.4	i	x	x	x	x
Cc1ccc(NC(=O)C(=O)c2ccc(C)cc2)cc1	x	239.5	i	-92.6*	-10.8	i	2.9	97.0*	18.9	97.1*
O=C(CN1CCN(C(=O)CN2C(=O)NC3(CCCC3)C2=O)CC1)Nc1cccc(F)c1	x	18.7	x	x	x	x	x	x	x	x
CN(C)S(=O)(=O)c1ccc(C(=O)OCCc2ccccc2)cc1	x	14.5	i	-91.8*	-7.3	i	3.1	96.5*	17.7	97.8*
COC(=O)/C=C/C(=O)Nc1ccc(O)c(Cl)c1	x	33.1	i	-93.0*	-7.0	i	21.8	95.9*	42.0	95.5*
SMILES	KCC2 mod	Mot1-301 SUMO	KCNQ1 act	AI-2 QS modul	hERG protect	KCNQ1 inh	JMH597 growth rt	BB721 lum counter	BB721 growth rt	JMH597 AI-2 mod
O=C(Nc1cccc(Cl)c1)OCc1cnc(Cl)s1	x	-8.1	i	u	-8.4	i	17.7	92.0*	22.3	91.9*
CC(=O)Oc1ccc(/C(C)=N\N2CCN(Cc3ccc(Cl)cc3)CC2)cc1	x	-4.1	i	9.3	-7.5	i	x	x	x	x
CCCOc1ccc(N2C(=O)CC(SCCN)C2=O)cc1 (stereo not given)	0.901	-26.2	i	-87.4*	-13.0	i	17.8	94.6*	15.6	96.4*
CCN(CC)CCn1c(=S)[nH]c2cc3c(cc2c1=O)OCO3	1.02	-10.1	i	18.1	-5.2	i	x	x	x	x
Cn1nc(C(C)(C)C)c([N+](=O)[O-])c1C(=O)NC(C)(C)C	0.0905	1.4	i	0.8	-8.6	i	x	x	x	x
CC(C)CNC(=O)c1ccccc1NC(=O)CCSc1ccccc1	-1.64	x	i	7.4	-20.4	i	x	x	x	x
COc1cc(C2Nc3ccc4ccccc4c3C3=C2C(=O)CC(C)(C)C3)ccc1OC(C)C(=O)O (stereo not given)	x	220.8	i	11.8	-8.1	i	x	x	x	x
O=S1(=O)C=C(Oc2ccc3ccccc3c2)c2ccccc21	-4.18	-42.0	i	-83.2*	-16.0	i	9.2	94.8*	-17.4	96.0*
CN(C)S(=O)(=O)c1ccc(NC(=O)CN2CCc3ccccc32)cc1	0.392	-18.4	i	-91.9*	-17.5	i	-16.8	95.5*	-7.6	96.8*
